≈ marks a conversion by molar mass, not a printed value.
Experiments:
[1] = Elimination half life in human liver microsomes at 0.1 uM pre-incubated with compound followed by NADPH addition and measured after 60 mins by LC-MS/MS analysis; format: ADME, microsome; details: read-out: beta t1/2
[2] = Intrinsic clearance in mouse liver microsomes assessed per g protein at 0.1 uM pre-incubated with compound followed by NADPH addition and measured after 60 mins by LC-MS/MS analysis; format: ADME, microsome; details: 1 h
Method in brief: (§1)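 Liver microsomes, 0.33 mg/mL microsomal protein, with an NADP+-regenerating system. Test article at 0.1 µM, incubated at 37°C. Samples were taken at 0, 7, 17, 30 and 60 min, and parent compound was measured by MS. Half-life, intrinsic clearance (ml/min/g protein) and MF (%) are derived from parent loss.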

Pseudomonas aeruginosa [3] = test: Antibacterial activity against IMP-4 producing Pseudomonas aeruginosa isolate 209471 after 18 hrs by CLSI broth microdilution method; format: functional; details: isolate 209471, 18 h
Escherichia coli [4] = test: Antibacterial activity against extended-spectrum beta-lactamase producing Escherichia coli isolate 106342 after 18 hrs in presence of BPL by CLSI broth microdilution method; format: functional; details: isolate 106342, 18 h
Method in brief: (§2)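 CLSI broth microdilution against clinical isolates (ESBL E. coli, KPC-2 MDR K. pneumoniae, IMP-4 MDR P. aeruginosa; five per species). Iron limitation: Mueller-Hinton broth supplemented with 16 mg/liter 2,2'-bipyridyl to complex iron and induce iron uptake systems. Read-out: MIC.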

Klebsiella pneumoniae [5] = test: Antibacterial activity against KPC-2 producing Klebsiella pneumoniae isolate 212232 after 18 hrs by CLSI broth microdilution method; format: functional; details: isolate 212232, 18 h
Pseudomonas aeruginosa [6] = test: Selectivity index, ratio of MIC for against IMP-4 producing Pseudomonas aeruginosa isolate 207272 to MIC for against IMP-4 producing Pseudomonas aeruginosa isolate 207272 in presence of BPL; format: functional
Escherichia coli [7] = test: Selectivity index, ratio of MIC for against extended-spectrum beta-lactamase producing Escherichia coli isolate 209285 to MIC for extended-spectrum beta-lactamase producing Escherichia coli isolate 209285 in presence of BPL; format: functional
Escherichia coli [8] = test: Selectivity index, ratio of MIC for against Escherichia coli isolate 210737 to MIC for Escherichia coli isolate 210737 in presence of BPL; format: functional
Escherichia coli [9] = test: Antibacterial activity against extended-spectrum beta-lactamase producing Escherichia coli isolate 209285 after 18 hrs in presence of BPL by CLSI broth microdilution method; format: functional; details: isolate 209285, 18 h; method in brief: as §2
Klebsiella pneumoniae [10] = test: Selectivity index, ratio of MIC for against KPC-2 producing Klebsiella pneumoniae isolate 209735 to MIC for against KPC-2 producing Klebsiella pneumoniae isolate 209735 in presence of BPL; format: functional
Klebsiella pneumoniae [11] = test: Antibacterial activity against KPC-2 producing Klebsiella pneumoniae isolate 209735 after 18 hrs by CLSI broth microdilution method; format: functional; details: isolate 209735, 18 h
[12] = Elimination half life in mouse liver microsomes at 0.1 uM pre-incubated with compound followed by NADPH addition and measured after 60 mins by LC-MS/MS analysis; format: ADME, microsome; details: read-out: beta t1/2
Klebsiella pneumoniae [13] = test: Antibacterial activity against KPC-2 producing Klebsiella pneumoniae isolate 209632 after 18 hrs by CLSI broth microdilution method; format: functional; details: isolate 209632, 18 h
Klebsiella pneumoniae [14] = test: Antibacterial activity against KPC-2 producing Klebsiella pneumoniae isolate 212423 after 18 hrs by CLSI broth microdilution method; format: functional; details: isolate 212423, 18 h
[15] = Intrinsic clearance in human liver microsomes assessed per g protein at 0.1 uM pre-incubated with compound followed by NADPH addition and measured after 60 mins by LC-MS/MS analysis; format: ADME, microsome; details: 1 h; method in brief: as §1
Klebsiella pneumoniae [16] = test: Antibacterial activity against KPC-2 producing Klebsiella pneumoniae isolate 212229 after 18 hrs by CLSI broth microdilution method; format: functional; details: isolate 212229, 18 h
Pseudomonas aeruginosa [17] = test: Antibacterial activity against IMP-4 producing Pseudomonas aeruginosa isolate 208247 after 18 hrs in presence of BPL by CLSI broth microdilution method; format: functional; details: isolate 208247, 18 h; method in brief: as §2
Pseudomonas aeruginosa [18] = test: Antibacterial activity against IMP-4 producing Pseudomonas aeruginosa isolate 209321 after 18 hrs by CLSI broth microdilution method; format: functional; details: isolate 209321, 18 h
Pseudomonas aeruginosa [19] = test: Antibacterial activity against IMP-4 producing Pseudomonas aeruginosa isolate 209321 after 18 hrs in presence of BPL by CLSI broth microdilution method; format: functional; details: isolate 209321, 18 h; method in brief: as §2
Escherichia coli [20] = test: Selectivity index, ratio of MIC for against extended-spectrum beta-lactamase producing Escherichia coli isolate 208687 to MIC for extended-spectrum beta-lactamase producing Escherichia coli isolate 208687 in presence of BPL; format: functional
Escherichia coli [21] = test: Antibacterial activity against extended-spectrum beta-lactamase producing Escherichia coli isolate 212648 after 18 hrs by CLSI broth microdilution method; format: functional; details: isolate 212648, 18 h
Escherichia coli [22] = test: Antibacterial activity against extended-spectrum beta-lactamase producing Escherichia coli isolate 208687 after 18 hrs in presence of BPL by CLSI broth microdilution method; format: functional; details: isolate 208687, 18 h; method in brief: as §2
Klebsiella pneumoniae [23] = test: Selectivity index, ratio of MIC for against KPC-2 producing Klebsiella pneumoniae isolate 212423 to MIC for against KPC-2 producing Klebsiella pneumoniae isolate 212423 in presence of BPL; format: functional
Escherichia coli [24] = test: Selectivity index, ratio of MIC for against extended-spectrum beta-lactamase producing Escherichia coli isolate 106342 to MIC for extended-spectrum beta-lactamase producing Escherichia coli isolate 106342 in presence of BPL; format: functional
Klebsiella pneumoniae [25] = test: Antibacterial activity against KPC-2 producing Klebsiella pneumoniae isolate 212229 after 18 hrs in presence of BPL by CLSI broth microdilution method; format: functional; details: isolate 212229, 18 h; method in brief: as §2
Klebsiella pneumoniae [26] = test: Antibacterial activity against KPC-2 producing Klebsiella pneumoniae isolate 212232 after 18 hrs in presence of BPL by CLSI broth microdilution method; format: functional; details: isolate 212232, 18 h; method in brief: as §2
Pseudomonas aeruginosa [27] = test: Antibacterial activity against IMP-4 producing Pseudomonas aeruginosa isolate 207272 after 18 hrs by CLSI broth microdilution method; format: functional; details: isolate 207272, 18 h
Escherichia coli [28] = test: Antibacterial activity against extended-spectrum beta-lactamase producing Escherichia coli isolate 208687 after 18 hrs by CLSI broth microdilution method; format: functional; details: isolate 208687, 18 h
Pseudomonas aeruginosa [29] = test: Antibacterial activity against IMP-4 producing Pseudomonas aeruginosa isolate 207272 after 18 hrs in presence of BPL by CLSI broth microdilution method; format: functional; details: isolate 207272, 18 h; method in brief: as §2
Klebsiella pneumoniae [30] = test: Antibacterial activity against KPC-2 producing Klebsiella pneumoniae isolate 212423 after 18 hrs in presence of BPL by CLSI broth microdilution method; format: functional; details: isolate 212423, 18 h; method in brief: as §2
Klebsiella pneumoniae [31] = test: Selectivity index, ratio of MIC for against KPC-2 producing Klebsiella pneumoniae isolate 212232 to MIC for against KPC-2 producing Klebsiella pneumoniae isolate 212232 in presence of BPL; format: functional
Pseudomonas aeruginosa [32] = test: Selectivity index, ratio of MIC for against IMP-4 producing Pseudomonas aeruginosa isolate 212886 to MIC for against IMP-4 producing Pseudomonas aeruginosa isolate 212886 in presence of BPL; format: functional
Escherichia coli [33] = test: Selectivity index, ratio of MIC for against extended-spectrum beta-lactamase producing Escherichia coli isolate 212648 to MIC for extended-spectrum beta-lactamase producing Escherichia coli isolate 212648 in presence of BPL; format: functional
Escherichia coli [34] = test: Antibacterial activity against Escherichia coli isolate 210737 after 18 hrs by CLSI broth microdilution method; format: functional; details: isolate 210737, 18 h

half-life at 0.1 µM [1] [h] | CLint [2] [mL/min/g] | MIC (Pseudomonas aeruginosa [3]) [µg/mL] | MIC (Escherichia coli [4]) [µg/mL] | MIC (Klebsiella pneumoniae [5]) [µg/mL] | MIC (Escherichia coli [9]) [µg/mL] | MIC (Klebsiella pneumoniae [11]) [µg/mL] | half-life at 0.1 µM [12] [h] | MIC (Klebsiella pneumoniae [13]) [µg/mL] | MIC (Klebsiella pneumoniae [14]) [µg/mL] | CLint [15] [mL/min/g] | MIC (Klebsiella pneumoniae [16]) [µg/mL] | MIC (Pseudomonas aeruginosa [17]) [µg/mL] | MIC (Pseudomonas aeruginosa [18]) [µg/mL] | MIC (Pseudomonas aeruginosa [19]) [µg/mL] | SMILES | Selectivity Index (Pseudomonas aeruginosa [6]) | Selectivity Index (Escherichia coli [7]) | Selectivity Index (Escherichia coli [8]) | Selectivity Index (Klebsiella pneumoniae [10]) | Selectivity Index (Escherichia coli [20]) | also measured
1.33 | 27.1 | 8 (≈ 10.4 µM) | 8 | 2 (≈ 2.61 µM) | 8 | 2 (≈ 2.61 µM) | 1.29 | 2 (≈ 2.61 µM) | 2 (≈ 2.61 µM) | 26.2 | 2 (≈ 2.61 µM) | 4 | 8 (≈ 10.4 µM) | 4 | CC(C)C(O/N=C(\C(=O)N[C@@H]1C(=O)N(S(=O)(=O)O)[C@@H]1Cn1cc(COCc2cc(=O)c(O)cn2O)nn1)c1csc(N)n1)c1cc(=O)c(O)cn1O (stereo partly specified) | 8 | 2 | 2 | 8 | 16 | MIC (Escherichia coli [21]): 16 µg/mL (≈ 20.9 µM); MIC (Escherichia coli [22]): 1 µg/mL; Selectivity Index (Klebsiella pneumoniae [23]): 8; Selectivity Index (Escherichia coli [24]): 2; MIC (Klebsiella pneumoniae [25]): 0.25 µg/mL; MIC (Klebsiella pneumoniae [26]): 0.25 µg/mL; MIC (Pseudomonas aeruginosa [27]): 16 µg/mL (≈ 20.9 µM); MIC (Escherichia coli [28]): 16 µg/mL (≈ 20.9 µM); MIC (Pseudomonas aeruginosa [29]): 2 µg/mL; MIC (Klebsiella pneumoniae [30]): 0.25 µg/mL; Selectivity Index (Klebsiella pneumoniae [31]): 8; Selectivity Index (Pseudomonas aeruginosa [32]): 4; Selectivity Index (Escherichia coli [33]): 2; MIC (Escherichia coli [34]): 16 µg/mL (≈ 20.9 µM)
4.52 | 5.59 | 16 (≈ 28 µM) | 0.25 | 1 (≈ 1.75 µM) | 0.5 | 2 (≈ 3.51 µM) | 6.25 | 2 (≈ 3.51 µM) | 2 (≈ 3.51 µM) | 7.76 | 1 (≈ 1.75 µM) | 8 | 8 (≈ 14 µM) | 8 | CC(C)C(O/N=C(\C(=O)N[C@@H]1C(=O)N(S(=O)(=O)O)C12CCCC2)c1csc(N)n1)c1cc(=O)c(O)cn1O (stereo partly specified) | 2 | 1 | 8 | 8 | 2 | MIC (Escherichia coli [21]): 1 µg/mL (≈ 1.75 µM); MIC (Escherichia coli [22]): 0.25 µg/mL; Selectivity Index (Klebsiella pneumoniae [23]): 4; Selectivity Index (Escherichia coli [24]): 2; MIC (Klebsiella pneumoniae [25]): 0.125 µg/mL; MIC (Klebsiella pneumoniae [26]): 0.06 µg/mL; MIC (Pseudomonas aeruginosa [27]): 16 µg/mL (≈ 28 µM); MIC (Escherichia coli [28]): 0.5 µg/mL (≈ 0.876 µM); MIC (Pseudomonas aeruginosa [29]): 8 µg/mL; MIC (Klebsiella pneumoniae [30]): 0.5 µg/mL; Selectivity Index (Klebsiella pneumoniae [31]): 16; Selectivity Index (Pseudomonas aeruginosa [32]): 2; Selectivity Index (Escherichia coli [33]): 2; MIC (Escherichia coli [34]): 0.5 µg/mL (≈ 0.876 µM)
2.93 | 3.41 | 8 (≈ 13.6 µM) | 0.25 | 1 (≈ 1.7 µM) | 0.125 | 32 (≈ 54.3 µM) | 10.3 | 8 (≈ 13.6 µM) | 1 (≈ 1.7 µM) | 11.9 | 1 (≈ 1.7 µM) | 4 | 8 (≈ 13.6 µM) | 4 | CC(C)C(O/N=C(\C(=O)N[C@@H]1C(=O)N(S(=O)(=O)O)[C@@H]1COC(N)=O)c1csc(N)n1)c1cc(=O)c(O)cn1O (stereo partly specified) | 2 | 4 | 1 | 4 | 2 | MIC (Escherichia coli [21]): 1 µg/mL (≈ 1.7 µM); MIC (Escherichia coli [22]): 0.25 µg/mL; Selectivity Index (Klebsiella pneumoniae [23]): 2; Selectivity Index (Escherichia coli [24]): 2; MIC (Klebsiella pneumoniae [25]): 0.25 µg/mL; MIC (Klebsiella pneumoniae [26]): 0.25 µg/mL; MIC (Pseudomonas aeruginosa [27]): 8 µg/mL (≈ 13.6 µM); MIC (Escherichia coli [28]): 0.5 µg/mL (≈ 0.848 µM); MIC (Pseudomonas aeruginosa [29]): 4 µg/mL; MIC (Klebsiella pneumoniae [30]): 0.5 µg/mL; Selectivity Index (Klebsiella pneumoniae [31]): 4; Selectivity Index (Pseudomonas aeruginosa [32]): 1; Selectivity Index (Escherichia coli [33]): 4; MIC (Escherichia coli [34]): 0.25 µg/mL (≈ 0.424 µM)
3.15 | 29 | 8 (≈ 14.2 µM) | 0.25 | 2 (≈ 3.54 µM) | 0.5 | 32 (≈ 56.6 µM) | 1.2 | 4 (≈ 7.08 µM) | 0.5 (≈ 0.885 µM) | 11.1 | 0.5 (≈ 0.885 µM) | 8 | 8 (≈ 14.2 µM) | 8 | CC(C)C(O/N=C(\C(=O)N[C@@H]1C(=O)N(S(=O)(=O)O)[C@@H]1CCl)c1csc(N)n1)c1cc(=O)c(O)cn1O (stereo partly specified) | 2 | 1 | 4 | 4 | 2 | MIC (Escherichia coli [21]): 1 µg/mL (≈ 1.77 µM); MIC (Escherichia coli [22]): 0.25 µg/mL; Selectivity Index (Klebsiella pneumoniae [23]): 1; Selectivity Index (Escherichia coli [24]): 4; MIC (Klebsiella pneumoniae [25]): 0.25 µg/mL; MIC (Klebsiella pneumoniae [26]): 0.5 µg/mL; MIC (Pseudomonas aeruginosa [27]): 8 µg/mL (≈ 14.2 µM); MIC (Escherichia coli [28]): 0.5 µg/mL (≈ 0.885 µM); MIC (Pseudomonas aeruginosa [29]): 4 µg/mL; MIC (Klebsiella pneumoniae [30]): 0.5 µg/mL; Selectivity Index (Klebsiella pneumoniae [31]): 4; Selectivity Index (Pseudomonas aeruginosa [32]): 1; Selectivity Index (Escherichia coli [33]): 4; MIC (Escherichia coli [34]): 1 µg/mL (≈ 1.77 µM)
